In ChEMBL document CHEMBL1687898, “Structure-activity relationships in glycosylated 2-phenyl-indoles, 2-phenyl-benzo[b]thiophenes and 2-phenyl-benzo[b]furans as DNA binding and potential antitumor agents” (Bioorg Med Chem, 2011):

Assays:
MCF7 [1] = test: Cytotoxicity against human MCF7 cells assessed as cell viability at 25 uM by MTS assay; format: functional; conditions: read-out: Activity
Method in brief: (§1)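 Cells kept in DMEM high glucose with 10% FBS and 2 mM L-glutamine, 37 °C, 5% CO2, and seeded at 1 × 10⁴ cells/well. After 24 h, switched to serum-free DMEM-F12 with albumin, transferrin and insulin, with or without compound. Incubated 3 days at 37 °C in triplicate to quintuplicate wells. MTS added for 2–2.5 h and read at 490 nm. Viability given as % of media-only control. IC50 from Boltzmann nonlinear regression.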

Nucleic Acid [2] = test: Displacement of ethidium bromide from herring sperm DNA assessed as remaining ethidium bromide at 50 uM by FID assay; format: nucleic-acid assay; conditions: Clupeidae
Method in brief: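 Single-point FID. Read EtBr (5 µM) in BPE buffer (pH 7.0), exc 520 nm, em 540–700 nm, then read again with sheared herring sperm DNA added; the intensity difference is 100%. Compound added from 10 mM DMSO stock to a final 50 µM, equilibrated ~3 min, rescanned until steady. % EtBr remaining is the mean of triplicates.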

HepG2 [3] = test: Cytotoxicity against human HepG2 cells assessed as cell viability at 25 uM by MTS assay; format: functional; conditions: read-out: Activity; method in brief: as §1
HT-29 [4] = test: Cytotoxicity against human HT-29 cells assessed as cell viability at 25 uM by MTS assay; format: functional; conditions: read-out: Activity; method in brief: as §1
Nucleic Acid [5] = test: Displacement of ethidium bromide from herring sperm DNA assessed as remaining ethidium bromide at 20 uM by FID assay; format: nucleic-acid assay; conditions: Clupeidae
HT-29 [6] = test: Cytotoxicity against human HT-29 cells by MTS assay; format: functional, cell-based; method in brief: as §1
Nucleic Acid [7] = test: Displacement of ethidium bromide from herring sperm DNA assessed as compound concentration required to 50% fluorescence loss of EtBr by FID assay; format: nucleic-acid assay; conditions: Clupeidae
Method in brief: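 Multiple-point FID in the same system: 0.2 µL aliquots of 10 mM DMSO stock added stepwise, fluorescence read after each addition, until 50% loss of EtBr fluorescence. Apparent binding constant K_Ligand = K_EtBr × [EtBr]/[Ligand]50%.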

MCF7 [8] = test: Cytotoxicity against human MCF7 cells by MTS assay; format: functional, cell-based; method in brief: as §1
HepG2 [9] = test: Cytotoxicity against human HepG2 cells by MTS assay; format: functional, cell-based; method in brief: as §1
Nucleic Acid [10] = test: Displacement of ethidium bromide from herring sperm DNA assessed as remaining ethidium bromide at 100 uM by FID assay; format: nucleic-acid assay; conditions: Clupeidae
HepG2 [11] = test: Cytotoxicity against human HepG2 cells assessed as cell viability at 100 uM by MTS assay; format: functional; conditions: read-out: Activity
MCF7 [12] = test: Cytotoxicity against human MCF7 cells assessed as cell viability at 100 uM by MTS assay; format: functional; conditions: read-out: Activity
HT-29 [13] = test: Cytotoxicity against human HT-29 cells assessed as cell viability at 100 uM by MTS assay; format: functional; conditions: read-out: Activity

Row | Activity (Nucleic Acid [2]) | Activity (Nucleic Acid [5]) | Activity (Nucleic Acid [7]) | Activity (Nucleic Acid [10]) | SMILES | viability at 25 µM (MCF7 [1]) | viability at 25 µM (HepG2 [3]) | viability at 25 µM (HT-29 [4]) | IC50 (HT-29 [6]) | IC50 (MCF7 [8]) | IC50 (HepG2 [9]) | viability at 100 µM (HepG2 [11]) | viability at 100 µM (MCF7 [12]) | viability at 100 µM (HT-29 [13])
1 | 111% | – | – | – | Cc1ccc(S(=O)(=O)n2c(-c3ccccc3)c(C#CCO[C@H]3CC[C@@H](O)[C@H](C)O3)c3ccccc32)cc1 | 40% | 27% | 54% | – | – | – | – | – | –
2 | 26.9% | > 100% | 55 µM | – | C[C@@H]1O[C@H](OCC#Cc2c(-c3ccccc3)oc3ccccc23)CC[C@@H]1N | < 1% | < 1% | < 1% | 5.4 µM | 8.3 µM | 6.7 µM | – | – | –
3 | 79.9% | – | – | 79.9% | C[C@@H]1O[C@@H](OCC#Cc2c(-c3ccccc3)sc3ccccc23)CC[C@@H]1N | – | – | – | – | – | – | – | – | –
4 | 99.9% | – | – | – | C[C@@H]1O[C@H](OCC#Cc2c(-c3ccccc3)sc3ccccc23)CC[C@H]1O | 23% | 7% | 2% | 12.8 µM | – | 13.6 µM | – | – | –
5 | – | – | – | – | C[C@@H]1O[C@@H](OCC#Cc2c(-c3ccccc3)sc3ccccc23)CC[C@@H]1O | 56% | 10% | 10% | 13.4 µM | – | 15.6 µM | – | – | –
6 | 103% | – | – | – | C[C@@H]1O[C@H](OCC#Cc2c(-c3ccccc3)oc3ccccc23)CC[C@H]1O | 29% | 6% | 7% | 12.4 µM | – | 22.3 µM | – | – | –
7 | – | – | – | – | OCCCc1c(-c2ccccc2)oc2ccccc12 | 94% | 91% | 76% | – | – | – | < 1% | 16% | < 1%
8 | – | – | – | – | C[C@@H]1O[C@@H](OCC#Cc2c(-c3ccccc3)sc3ccccc23)CC[C@@H]1OC=O | 59% | 17% | 2% | 12.6 µM | – | 19.8 µM | – | – | –
9 | 109% | – | – | – | Cc1ccc(S(=O)(=O)n2c(-c3ccccc3)c(C#CCO[C@@H]3CC[C@@H](O)[C@H](C)O3)c3ccccc32)cc1 | 33% | 5% | 24% | – | – | 18.6 µM | – | – | –
10 | – | – | – | – | CC(=O)O[C@@H]1CC[C@@H](OCC#Cc2c(-c3ccccc3)oc3ccccc23)O[C@H]1C | 78% | 15% | 9% | 10.7 µM | – | 20.9 µM | – | – | –
11 | – | – | – | 43.5% | C[C@@H]1O[C@@H](OCCCc2c(-c3ccccc3)oc3ccccc23)CC[C@@H]1N | < 1% | < 1% | < 1% | 6.9 µM | 13.8 µM | 7.7 µM | – | – | –
12 | – | – | – | – | C[C@@H]1O[C@@H](OCC#Cc2c(-c3ccccc3)sc3ccccc23)CC[C@@H]1OC(=O)c1ccccc1 | 100% | 99% | 81% | – | – | – | – | – | –
13 | 68.5% | – | – | 68.5% | C[C@@H]1O[C@@H](OCC#Cc2c(-c3ccccc3)oc3ccccc23)CC[C@@H]1N | – | – | – | – | – | – | – | – | –
14 | – | – | – | 51.9% | C[C@@H]1O[C@@H](OCCCc2c(-c3ccccc3)sc3ccccc23)CC[C@@H]1N | < 1% | < 1% | < 1% | 8.2 µM | 11.8 µM | 7.5 µM | – | – | –
15 | – | – | – | – | C[C@@H]1O[C@@H](OCCCc2c(-c3ccccc3)sc3ccccc23)CC[C@H]1O | 68% | 84% | 19% | 15.3 µM | – | – | – | – | –
16 | 19.8% | > 100% | 55 µM | – | Cc1ccc(S(=O)(=O)n2c(-c3ccccc3)c(C#CCO[C@@H]3CC[C@H](N)[C@H](C)O3)c3ccccc32)cc1 | < 1% | < 1% | < 1% | 5.3 µM | 5.3 µM | 5 µM | – | – | –
17 | – | – | – | – | CC(=O)O[C@@H]1CC[C@H](OCC#Cc2c(-c3ccccc3)oc3ccccc23)O[C@H]1C | 24% | 5% | 8% | 11.8 µM | – | 19.2 µM | – | – | –
18 | – | – | – | – | C[C@@H]1O[C@@H](OCCCc2c(-c3ccccc3)oc3ccccc23)CC[C@H]1O | 65% | 62% | 25% | 16.9 µM | – | – | – | – | –
19 | – | – | – | – | CC(=O)O[C@@H]1CC[C@H](OCCCc2c(-c3ccccc3)sc3ccccc23)O[C@H]1C | 47% | 72% | 9% | 10.2 µM | – | – | – | – | –
20 | – | – | – | – | C[C@@H]1O[C@@H](OCC#Cc2c(-c3ccccc3)sc3ccccc23)CC[C@H]1OC=O | 37% | < 1% | – | 7.7 µM | – | 17.4 µM | – | – | –
21 | – | – | – | – | OCCCc1c(-c2ccccc2)sc2ccccc12 | 79% | 87% | < 1% | 16.3 µM | – | – | < 1% | < 1% | < 1%
22 | – | – | – | – | C[C@@H]1O[C@@H](OCC#Cc2c(-c3ccccc3)sc3ccccc23)CC[C@H]1N | < 1% | < 1% | < 1% | 5.3 µM | 6.6 µM | 4.7 µM | – | – | –
23 | 26.6% | – | 45 µM | – | C[C@@H]1O[C@H](OCC#Cc2c(-c3ccccc3)sc3ccccc23)CC[C@@H]1N | < 1% | < 1% | < 1% | 4.6 µM | 7.7 µM | 4.9 µM | – | – | –
24 | – | – | – | – | CC(=O)O[C@@H]1CC[C@@H](OCC#Cc2c(-c3ccccc3)sc3ccccc23)O[C@H]1C | 40% | 8% | < 1% | 10 µM | – | 15.7 µM | – | – | –
25 | 103% | – | – | – | C[C@@H]1O[C@@H](OCC#Cc2c(-c3ccccc3)sc3ccccc23)CC[C@H]1O | 51% | 25% | 6% | 11.1 µM | – | 16.4 µM | – | – | –
26 | – | – | – | – | CC(=O)O[C@@H]1CC[C@H](OCC#Cc2c(-c3ccccc3)sc3ccccc23)O[C@H]1C | 27% | < 1% | < 1% | 7.2 µM | – | 12.3 µM | – | – | –
27 | – | – | – | – | CC(=O)O[C@@H]1CC[C@H](OCCCc2c(-c3ccccc3)oc3ccccc23)O[C@H]1C | 53% | 42% | 19% | 17.8 µM | – | – | – | – | –
28 | 38.6% | – | – | – | Cc1ccc(S(=O)(=O)n2c(-c3ccccc3)c(C#CCO[C@H]3CC[C@H](N)[C@H](C)O3)c3ccccc32)cc1 | – | – | – | – | – | – | – | – | –
29 | 96.7% | – | – | – | C[C@@H]1O[C@@H](OCC#Cc2c(-c3ccccc3)oc3ccccc23)CC[C@H]1O | 38% | < 1% | 3% | 13.1 µM | – | 15.3 µM | – | – | –
